Experiments:
Format in all cases: functional, organism-based
[1] = species: Homo sapiens; assay: Antiplatelet aggregation (collagen-induced) activity at a concentration of 10 ug/mL
In short: (§1)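 Platelets preincubated with test compound, aspirin or DMSO (0.5%, control) at 37 °C for 3 min, then aggregation inducer added (arachidonic acid, collagen, PAF or thrombin). IC50 values given as means ± S.E. (n=3).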

[2] = species: Homo sapiens; assay: Antiplatelet aggregation (platelet activating factor-induced) activity at a concentration of 2 ng/mL; in short: as §1
[3] = species: Homo sapiens; assay: Antiplatelet aggregation (thrombin-induced) activity at a concentration of 0.1 U; in short: as §1
[4] = species: Homo sapiens; assay: Inhibitory activity against arachidonic acid-induced platelet aggregation at a concentration of 100 uM was determined; in short: as §1

Compound	IC50 [1] [µM]	IC50 [2] [µM]	IC50 [3] [µM]	IC50 [4] [µM]
COc1cc2c(cc1OC)C1=C(c3ccc(Cl)cc3)C(=O)C(=O)N1CC2	30	84.8	> 100	52.8
COc1cc2c(cc1OC)C1=C(c3ccccc3Br)C(=O)C(=O)N1CC2	39.8	> 100	> 100	> 100
COc1cc2c(cc1OC)C1=C(c3cccc(Br)c3)C(=O)C(=O)N1CC2	23.3	> 100	> 100	45.5
COc1ccc(C2=C3c4cc(OC)c(OC)cc4CCN3C(=O)C2=O)cc1	9.15	33.2	30.7	15.2
COc1cc2c(cc1OC)C1=C(c3ccccc3OC)C(=O)C(=O)N1CC2	35.8	> 100	> 100	65.5
CC(=O)Oc1ccccc1C(=O)O [ASPIRIN]	22.4	> 100	> 100	44.6

Further compounds by falling IC50 [1], results first:

IC50 [1] [µM]	IC50 [2] [µM]	IC50 [3] [µM]	IC50 [4] [µM]	Compound
44.9	> 100	> 100	78.3	COc1cc2c(cc1OC)C1=C(c3ccccc3Cl)C(=O)C(=O)N1CC2
37.5	> 100	> 100	53.8	COc1cc2c(cc1OC)C1=C(c3cccc(Cl)c3)C(=O)C(=O)N1CC2
29.8	> 100	> 100	72.7	COc1cc2c(cc1OC)C1=C(c3ccc(Br)cc3)C(=O)C(=O)N1CC2
6.1	> 100	> 100	21	COc1cccc(C2=C3c4cc(OC)c(OC)cc4CCN3C(=O)C2=O)c1
